Measurements from ChEMBL document CHEMBL1828601, “Small molecule peptidomimetic inhibitors of importin α/β mediated nuclear transport” (Bioorg Med Chem, 2010).
The source made the active and inactive calls. How the calls were made is not given here.

Legend:
FGM [1] = experiment: Inhibition of importin alpha/beta-mediated nuclear transportation of Alexa555-BSA-NLS in human FGM cell nucleus at 500 uM after 30 mins by fluorescence microscopy; format: cell-based
FGM [2] = experiment: Inhibition of importin alpha/beta-mediated nuclear transportation of Alexa555-GST-M9 in human FGM cell nucleus at 500 uM after 30 mins by fluorescence microscopy; format: cell-based
Procedure, shortened: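 Transportin-dependent import measured the same way in permeabilized FGM cells, with 0.5 μM Alexa555-GST-M9 cargo in place of BSA-NLS. Conditions: 3 mg/ml HeLa cytosol, ATP-regenerating system, 0.2 mM GTP, 1% DMSO, 30 min at 30°C. Positive control was 1 mg/ml WGA. Nuclear cargo fluorescence quantified per nucleus by automated imaging.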

SMILES | inhibition (FGM [1]) | inhibition (FGM [2])
CC[C@H](C)[C@H](NC(=O)c1ccc(NC(=O)[C@@H](N)Cc2ccc(O)cc2)c(OCc2c[nH]cn2)c1)C(=O)O | inactive | inactive
N[C@@H](CCc1ccc(O)cc1)C(=O)N1C[C@@H](C(=O)NCCc2c[nH]cn2)[C@H](C(=O)NCCc2c[nH]c3ccccc23)C1 | inactive | inactive
C[C@@H](O)[C@H](N)C(=O)N1C[C@@H](C(=O)NCCCCN)[C@H](C(=O)NCCc2ccc3ccccc3c2)C1 | inactive | inactive
NCCCCNC(=O)[C@@H]1CN(C(=O)[C@@H](N)Cc2ccc3ccccc3c2)C[C@H]1C(=O)NCCc1ccc2ccccc2c1 | inactive | inactive
CC[C@H](N)C(=O)Nc1ccc(C(=O)N[C@@H](CCc2ccccc2)C(=O)O)cc1OCc1ccc(Cl)cc1 | Active | Active
CC(C)[C@H](N)C(=O)N1C[C@@H](C(=O)NCCc2c[nH]cn2)[C@H](C(=O)NCCc2c[nH]c3ccccc23)C1 | inactive | inactive
CC[C@@H](C)[C@H](N)C(=O)Nc1ccc(C(=O)N[C@@H](CCc2ccccc2)C(=O)O)cc1OCc1ccc(Cl)cc1 | Active | Active
CSCC[C@H](N)C(=O)N1C[C@@H](C(=O)NCCc2c[nH]cn2)[C@H](C(=O)NCCc2c[nH]c3ccccc23)C1 | inactive | inactive
CC[C@H](C)[C@H](NC(=O)c1ccc(NC(=O)[C@@H](N)Cc2ccccc2)c(OCc2c[nH]cn2)c1)C(=O)O | inactive | inactive
CSCC[C@H](N)C(=O)Nc1ccc(C(=O)N[C@@H](CCc2ccccc2)C(=O)O)cc1OCc1ccc(Cl)cc1 | Active | Active
CC[C@H](C)[C@H](NC(=O)c1ccc(NC(=O)[C@@H](N)Cc2ccc3ccccc3c2)c(OCc2c[nH]cn2)c1)C(=O)O | Active | Active
N[C@@H](CC(=O)O)C(=O)Nc1ccc(C(=O)N[C@@H](CCc2ccccc2)C(=O)O)cc1OCc1ccc(Cl)cc1 | Active | Active
CC[C@@H](C)[C@H](NC(=O)c1ccc(NC(=O)[C@@H](N)Cc2c[nH]cn2)c(OCc2c[nH]cn2)c1)C(=O)O | Active | Active
CC(C)[C@H](N)C(=O)Nc1ccc(C(=O)N[C@@H](CCc2ccccc2)C(=O)O)cc1OCc1ccc(Cl)cc1 | inactive | inactive
CC[C@H](C)[C@H](NC(=O)c1ccc(NC(=O)[C@@H](N)Cc2ccc(OC)cc2)c(OCc2c[nH]cn2)c1)C(=O)O | inactive | inactive
NCCCCNC(=O)[C@@H]1CN(C(=O)[C@@H](N)CCc2ccc(Cl)cc2)C[C@H]1C(=O)NCCc1ccc2ccccc2c1 | inactive | inactive
CC[C@H](C)[C@H](N)C(=O)N1C[C@@H](C(=O)NCCc2c[nH]cn2)[C@H](C(=O)NCCc2c[nH]c3ccccc23)C1 | Active | Active
CC[C@H](C)[C@H](NC(=O)c1ccc(NC(=O)[C@@H](N)CCc2ccccc2)c(OCc2c[nH]cn2)c1)C(=O)O | Active | Active
N[C@@H](CCc1ccc(Cl)cc1)C(=O)N1C[C@@H](C(=O)NCCc2c[nH]cn2)[C@H](C(=O)NCCc2c[nH]c3ccccc23)C1 | inactive | inactive

SMILES | inhibition (FGM [1]) | inhibition (FGM [2])
CC[C@@H](C)[C@H](N)C(=O)Nc1ccc(C(=O)N[C@H](C(=O)O)[C@@H](C)CC)cc1OCc1c[nH]cn1 | inactive | inactive
CC[C@H](N)C(=O)Nc1ccc(C(=O)N[C@H](C(=O)O)[C@@H](C)CC)cc1OCc1c[nH]cn1 | inactive | inactive
N[C@@H](CCc1ccccc1)C(=O)N1C[C@@H](C(=O)NCCc2c[nH]cn2)[C@H](C(=O)NCCc2c[nH]c3ccccc23)C1 | Active | Active
N[C@@H](CO)C(=O)Nc1ccc(C(=O)N[C@@H](CCc2ccccc2)C(=O)O)cc1OCc1ccc(Cl)cc1 | Active | Active
CC[C@H](C)[C@H](NC(=O)c1ccc(NC(=O)[C@@H](N)Cc2ccc(Cl)cc2)c(OCc2c[nH]cn2)c1)C(=O)O | inactive | inactive
CC(C)C[C@H](N)C(=O)N1C[C@@H](C(=O)NCCc2c[nH]cn2)[C@H](C(=O)NCCc2c[nH]c3ccccc23)C1 | inactive | inactive
CC[C@H](C)[C@H](NC(=O)c1ccc(NC(=O)[C@H](C)N)c(OCc2c[nH]cn2)c1)C(=O)O | inactive | inactive
CC[C@H](C)[C@H](NC(=O)c1ccc(NC(=O)[C@@H](N)Cc2c[nH]c3ccccc23)c(OCc2c[nH]cn2)c1)C(=O)O | inactive | inactive
N[C@@H](Cc1c[nH]c2ccccc12)C(=O)N1C[C@@H](C(=O)NCCc2c[nH]cn2)[C@H](C(=O)NCCc2c[nH]c3ccccc23)C1 | Active | Active
NCCCCNC(=O)[C@@H]1CN(C(=O)[C@@H](N)Cc2cnc[nH]2)C[C@H]1C(=O)NCCc1ccc2ccccc2c1 | inactive | inactive
NC(=O)C[C@H](N)C(=O)N1C[C@@H](C(=O)NCCc2c[nH]cn2)[C@H](C(=O)NCCc2c[nH]c3ccccc23)C1 | inactive | inactive
C[C@H](N)C(=O)Nc1ccc(C(=O)N[C@@H](CCc2ccccc2)C(=O)O)cc1OCc1ccc(Cl)cc1 | Active | Active
CC(C)C[C@H](N)C(=O)Nc1ccc(C(=O)N[C@@H](CCc2ccccc2)C(=O)O)cc1OCc1ccc(Cl)cc1 | Active | Active
CC[C@@H](C)[C@H](NC(=O)c1ccc(NC(=O)[C@@H](N)CC(=O)O)c(OCc2c[nH]cn2)c1)C(=O)O | inactive | inactive
NCCCCNC(=O)[C@@H]1CN(C(=O)[C@@H](N)CO)C[C@H]1C(=O)NCCc1ccc2ccccc2c1 | inactive | inactive
C[C@H](N)C(=O)N1C[C@@H](C(=O)NCCc2c[nH]cn2)[C@H](C(=O)NCCc2c[nH]c3ccccc23)C1 | inactive | inactive
C[C@@H](O)[C@H](N)C(=O)Nc1ccc(C(=O)N[C@@H](CCc2ccccc2)C(=O)O)cc1OCc1ccc(Cl)cc1 | inactive | inactive
N[C@@H](Cc1ccccc1)C(=O)Nc1ccc(C(=O)N[C@@H](CCc2ccccc2)C(=O)O)cc1OCc1ccc(Cl)cc1 | Active | Active
NCCCCNC(=O)[C@@H]1CN(C(=O)[C@@H](N)CC(=O)O)C[C@H]1C(=O)NCCc1ccc2ccccc2c1 | inactive | inactive

SMILES | inhibition (FGM [1]) | inhibition (FGM [2])
N[C@@H](Cc1ccc2ccccc2c1)C(=O)N1C[C@@H](C(=O)NCCc2c[nH]cn2)[C@H](C(=O)NCCc2c[nH]c3ccccc23)C1 | Active | Active
NCCCCNC(=O)[C@@H]1CN(C(=O)[C@@H](N)Cc2ccccc2)C[C@H]1C(=O)NCCc1ccc2ccccc2c1 | inactive | inactive
CC[C@@H](C)[C@H](NC(=O)c1ccc(NC(=O)[C@@H](N)CO)c(OCc2c[nH]cn2)c1)C(=O)O | Active | Active
N[C@@H](Cc1ccc(Cl)cc1)C(=O)N1C[C@@H](C(=O)NCCc2c[nH]cn2)[C@H](C(=O)NCCc2c[nH]c3ccccc23)C1 | Active | Active
CC[C@H](C)[C@H](NC(=O)c1ccc(NC(=O)[C@@H](N)CCSC)c(OCc2c[nH]cn2)c1)C(=O)O | inactive | inactive
NCCCC[C@H](N)C(=O)Nc1ccc(C(=O)N[C@@H](CCc2ccccc2)C(=O)O)cc1OCc1ccc(Cl)cc1 | inactive | inactive
NCCCCNC(=O)[C@@H]1CN(C(=O)[C@@H](N)CC(N)=O)C[C@H]1C(=O)NCCc1ccc2ccccc2c1 | inactive | inactive
N[C@@H](CCc1ccc(Cl)cc1)C(=O)N1C[C@@H](C(=O)NCCc2c[nH]c3ccccc23)[C@H](C(=O)NCCc2c[nH]c3ccccc23)C1 | inactive | –
CC[C@H](N)C(=O)Nc1ccc(C(=O)N[C@@H](Cc2ccc3ccccc3c2)C(=O)O)cc1OCC(C)C | inactive | –
CC[C@H](N)C(=O)Nc1ccc(C(=O)N[C@@H](CCc2ccccc2)C(=O)O)cc1OCc1ccccc1 | Active | –
N[C@@H](Cc1cnc[nH]1)C(=O)N1C[C@@H](C(=O)NCCc2c[nH]c3ccccc23)[C@H](C(=O)NCCc2c[nH]c3ccccc23)C1 | inactive | –
N[C@@H](Cc1ccc(O)cc1)C(=O)N1C[C@@H](C(=O)NCCc2c[nH]c3ccccc23)[C@H](C(=O)NCCc2c[nH]c3ccccc23)C1 | inactive | –
NCC(=O)Nc1ccc(C(=O)N[C@@H](CCc2ccccc2)C(=O)O)cc1OCc1ccccc1 | Active | –
CC(C)COc1cc(C(=O)N[C@@H](Cc2ccc3ccccc3c2)C(=O)O)ccc1NC(=O)[C@@H](N)CCc1ccccc1 | inactive | –
N[C@@H](Cc1ccc2ccccc2c1)C(=O)Nc1ccc(C(=O)N[C@@H](CCc2ccccc2)C(=O)O)cc1OCc1ccccc1 | inactive | –
COc1ccc(C[C@H](N)C(=O)Nc2ccc(C(=O)N[C@@H](Cc3ccc4ccccc4c3)C(=O)O)cc2OCC(C)C)cc1 | Active | –
N[C@@H](Cc1ccc(Cl)cc1)C(=O)Nc1ccc(C(=O)N[C@@H](CCc2ccccc2)C(=O)O)cc1OCc1ccccc1 | inactive | –
CC(C)COc1cc(C(=O)N[C@@H](Cc2ccc3ccccc3c2)C(=O)O)ccc1NC(=O)CN | inactive | –
